Experimental data published in ChEMBL document CHEMBL1138913, “Synthesis, structure analysis, and antitumor activity of 3,6-disubstituted-1,4-dihydro-1,2,4,5-tetrazine derivatives” (2006).

How the values were obtained:
Type in all cases: functional
[1] = tested on: P388; test: Antiproliferative activity against mouse P388 cell line at 10 umol/L by MTT method
Summary of the method: (§1)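 P-388 and HL-60 cells were tested in vitro by MTT assay over five tenfold concentrations from 10^-4 to 10^-8 mol/L. Each value is the percent inhibition ratio of cancer cell growth at that concentration.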

[2] = tested on: HL-60; test: Antiproliferative activity against human HL60 cell line at 1 umol/L by MTT method; summary of the method: as §1
[3] = tested on: Bel-7402; test: Antiproliferative activity against human BEL-7402 cell line at 100 umol/L by SRB method
Summary of the method: (§2)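 Growth inhibition of A-549 and BEL-7402 cells was measured in vitro by sulforhodamine B (SRB) staining. Compounds were tested across five tenfold concentrations from 10^-4 to 10^-8 mol/L, and each value is reported as the percent inhibition ratio of cell growth at that concentration.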

[4] = tested on: Bel-7402; test: Antiproliferative activity against human BEL-7402 cell line at 1 umol/L by SRB method; summary of the method: as §2
[5] = tested on: A549; test: Antiproliferative activity against human A549 cell line at 100 umol/L by SRB method; summary of the method: as §2
[6] = tested on: Bel-7402; test: Antiproliferative activity against human BEL-7402 cell line at 10 umol/L by SRB method; summary of the method: as §2
[7] = tested on: P388; test: Antiproliferative activity against mouse P388 cell line at 0.01 umol/L by MTT method; summary of the method: as §1
[8] = tested on: P388; test: Antiproliferative activity against mouse P388 cell line at 0.1 umol/L by MTT method; summary of the method: as §1
[9] = tested on: HL-60; test: Antiproliferative activity against human HL60 cell line at 10 umol/L by MTT method; summary of the method: as §1
[10] = tested on: HL-60; test: Antiproliferative activity against human HL60 cell line at 0.01 umol/L by MTT method; summary of the method: as §1
[11] = tested on: P388; test: Antiproliferative activity against mouse P388 cell line at 100 umol/L by MTT method; summary of the method: as §1
[12] = tested on: A549; test: Antiproliferative activity against human A549 cell line at 1 umol/L by SRB method; summary of the method: as §2
[13] = tested on: A549; test: Antiproliferative activity against human A549 cell line at 0.1 umol/L by SRB method; summary of the method: as §2
[14] = tested on: HL-60; test: Antiproliferative activity against human HL60 cell line at 100 umol/L by MTT method; summary of the method: as §1
[15] = tested on: HL-60; test: Antiproliferative activity against human HL60 cell line at 0.1 umol/L by MTT method; summary of the method: as §1
[16] = tested on: Bel-7402; test: Antiproliferative activity against human BEL-7402 cell line at 0.1 umol/L by SRB method; summary of the method: as §2
[17] = tested on: P388; test: Antiproliferative activity against mouse P388 cell line at 1 umol/L by MTT method; summary of the method: as §1
[18] = tested on: Bel-7402; test: Antiproliferative activity against human BEL-7402 cell line at 0.01 umol/L by SRB method; summary of the method: as §2
[19] = tested on: A549; test: Antiproliferative activity against human A549 cell line at 0.01 umol/L by SRB method; summary of the method: as §2
[20] = tested on: A549; test: Antiproliferative activity against human A549 cell line at 10 umol/L by SRB method; summary of the method: as §2

Compound	Activity [1]	Activity [2]	Activity [3]	Activity [4]	Activity [5]	Activity [6]	Activity [7]	Activity [8]	Activity [9]	Activity [10]	Activity [11]	Activity [12]	Activity [13]	Activity [14]	Activity [15]	Activity [16]	Activity [17]	Activity [18]	Activity [19]	Activity [20]
c1ccc(C2=NNC(c3ccccc3)=NN2)cc1	69%	2.9%	54%	0%	55.8%	14.3%	0%	0%	16.1%	17.2%	87.6%	5.4%	10.2%	82.1%	2.6%	0%	0%	0%	0%	67.2%
Clc1ccc(Cc2nnc(Cc3ccc(Cl)cc3)nn2)cc1	57.1%	13.5%	61.2%	0%	58.4%	0%	8.7%	1.1%	22.3%	7.6%	65.8%	9.3%	8.9%	85.4%	21.1%	0%	13.1%	6%	0%	29.1%
Cc1cccnc1-c1nnc(-c2ncccc2C)nn1	0%	7%	93%	0%	93.5%	23.8%	0%	0%	96.6%	4.2%	34.9%	0%	0%	94.3%	9.1%	0%	0%	2.8%	0%	9.8%
c1ccc(-c2nnc(-c3ccccc3)nn2)cc1	0%	13.9%	41.7%	0%	60.4%	7.4%	0%	0%	16.4%	0%	15.5%	20.3%	27.1%	35.1%	13.9%	0%	0%	0%	29.7%	9.5%
FC(F)(F)c1ccc(-c2nnc(-c3ccc(C(F)(F)F)cc3)nn2)cc1	2.5%	5.8%	21.3%	0%	51.5%	12.6%	0%	0%	7%	0%	40.2%	33%	19.5%	43.7%	1.4%	0%	0%	0%	9.7%	44.4%
Oc1ccc(Cl)cc1C1=NN=C(c2cc(Cl)ccc2O)NN1	0%	–	–	–	65.3%	–	0%	0%	–	–	89%	0%	0%	–	–	–	0%	–	0%	80.3%
Clc1ccc(C2=NN=C(c3ccc(Cl)cc3)NN2)cc1	51%	–	–	–	73.4%	–	4.9%	19.4%	–	–	65.9%	4.7%	0%	–	–	–	36%	–	7.1%	2%
Cc1cccnc1C1=NN=C(c2ncccc2C)NN1	0%	2.9%	94.9%	0%	2.6%	8.3%	0%	0%	13.6%	17.2%	0%	0%	0%	96.3%	2.6%	0%	0%	0%	0%	3.6%
Clc1ccc(-c2nnc(-c3ccc(Cl)cc3)nn2)cc1	0%	0%	27.4%	0%	52.3%	0.1%	0%	0%	12.2%	0%	0%	29%	19.4%	66.7%	4%	0%	0%	3.4%	16.1%	35.1%
Clc1ccc(CC2=NNC(Cc3ccc(Cl)cc3)=NN2)cc1	15.5%	–	–	–	64.5%	–	0%	2.9%	–	–	48.8%	3%	10.1%	–	–	–	4.4%	–	7.8%	17.8%
FC(F)(F)c1ccc(C2=NN=C(c3ccc(C(F)(F)F)cc3)NN2)cc1	36.9%	–	–	–	70.3%	–	9.1%	13.8%	–	–	47.7%	0%	0%	–	–	–	15.2%	–	0%	22%
Oc1ccc(Cl)cc1-c1nnc(-c2cc(Cl)ccc2O)nn1	90.7%	–	–	–	7.6%	–	82.8%	88%	–	–	92.5%	16.4%	0%	–	–	–	91.2%	–	0%	62.3%
Clc1ccccc1-c1nnc(-c2ccccc2Cl)nn1 [CLOFENTEZINE]	0%	–	–	–	8.2%	–	0%	0%	–	–	0%	5.6%	14.6%	–	–	–	0%	–	12.6%	2.8%
